Test results from PMC3525873 (British Journal of Pharmacology, 2012).
pIC50: −log10 of the molar value.

How the values were obtained:
TRPC6 = molecular target: T1, TRPC6 (Mus musculus, UniProt Q61143); assay: Fura-2 Ca2+ entry in HEK293 cells overexpressing GFP-TRPC6; type: cell-based, murine
T1 sequence (Q61143 1-930): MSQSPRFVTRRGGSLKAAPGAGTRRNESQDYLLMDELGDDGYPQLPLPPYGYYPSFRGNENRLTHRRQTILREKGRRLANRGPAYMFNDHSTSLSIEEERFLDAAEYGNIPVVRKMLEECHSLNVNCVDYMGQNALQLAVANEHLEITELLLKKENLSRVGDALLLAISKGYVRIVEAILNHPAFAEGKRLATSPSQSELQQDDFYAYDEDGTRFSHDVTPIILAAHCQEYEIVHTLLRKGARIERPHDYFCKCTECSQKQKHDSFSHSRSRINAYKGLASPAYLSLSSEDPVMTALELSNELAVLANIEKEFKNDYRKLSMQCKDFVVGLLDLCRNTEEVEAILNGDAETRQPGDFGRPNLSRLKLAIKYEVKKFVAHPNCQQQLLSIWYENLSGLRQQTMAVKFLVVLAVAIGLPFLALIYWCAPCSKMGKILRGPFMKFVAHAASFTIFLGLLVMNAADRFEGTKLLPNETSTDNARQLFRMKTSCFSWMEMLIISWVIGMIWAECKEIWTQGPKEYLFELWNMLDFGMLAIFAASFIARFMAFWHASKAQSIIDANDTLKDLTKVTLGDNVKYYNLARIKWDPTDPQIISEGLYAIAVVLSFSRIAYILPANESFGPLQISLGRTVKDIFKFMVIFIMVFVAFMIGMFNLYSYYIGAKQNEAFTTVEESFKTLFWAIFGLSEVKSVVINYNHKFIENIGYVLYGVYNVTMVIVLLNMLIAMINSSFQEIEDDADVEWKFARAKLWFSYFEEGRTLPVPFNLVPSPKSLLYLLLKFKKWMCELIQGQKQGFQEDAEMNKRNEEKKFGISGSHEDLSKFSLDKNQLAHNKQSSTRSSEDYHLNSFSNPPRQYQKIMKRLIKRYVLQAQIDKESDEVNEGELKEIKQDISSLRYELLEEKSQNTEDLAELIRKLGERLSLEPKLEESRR

NFAT = assay: GFP-NFAT translocation in RBL-2H3 cells; type: cell-based; conditions: 10 μM, thapsigargin 1 μM then 2 mM Ca2+ re-addition
How it was run: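 RBL-2H3 cells electroporated with GFP-NFAT (20 μg DNA, 300 V, 275 μF) 12–18 h beforehand, on coverslips. In nominally Ca2+-free buffer, stores depleted with 1 μM thapsigargin for 5 min, then 2 mM CaCl2 added. Test compound at 10 μM in all buffers. Basal taken before depletion. Cells fixed in paraformaldehyde with DAPI-stained nuclei. Nuclear/cytosolic GFP intensity ratio measured; ≥18 cells per condition.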

TRPC4beta = molecular target: T2, TRPC4beta (Homo sapiens, UniProt Q9UBN4); assay: Fura-2 Ca2+ entry in HEK293 cells overexpressing TRPC4beta-YFP; type: cell-based
T2 sequence (Q9UBN4 1-893 isoform Q9UBN4-2): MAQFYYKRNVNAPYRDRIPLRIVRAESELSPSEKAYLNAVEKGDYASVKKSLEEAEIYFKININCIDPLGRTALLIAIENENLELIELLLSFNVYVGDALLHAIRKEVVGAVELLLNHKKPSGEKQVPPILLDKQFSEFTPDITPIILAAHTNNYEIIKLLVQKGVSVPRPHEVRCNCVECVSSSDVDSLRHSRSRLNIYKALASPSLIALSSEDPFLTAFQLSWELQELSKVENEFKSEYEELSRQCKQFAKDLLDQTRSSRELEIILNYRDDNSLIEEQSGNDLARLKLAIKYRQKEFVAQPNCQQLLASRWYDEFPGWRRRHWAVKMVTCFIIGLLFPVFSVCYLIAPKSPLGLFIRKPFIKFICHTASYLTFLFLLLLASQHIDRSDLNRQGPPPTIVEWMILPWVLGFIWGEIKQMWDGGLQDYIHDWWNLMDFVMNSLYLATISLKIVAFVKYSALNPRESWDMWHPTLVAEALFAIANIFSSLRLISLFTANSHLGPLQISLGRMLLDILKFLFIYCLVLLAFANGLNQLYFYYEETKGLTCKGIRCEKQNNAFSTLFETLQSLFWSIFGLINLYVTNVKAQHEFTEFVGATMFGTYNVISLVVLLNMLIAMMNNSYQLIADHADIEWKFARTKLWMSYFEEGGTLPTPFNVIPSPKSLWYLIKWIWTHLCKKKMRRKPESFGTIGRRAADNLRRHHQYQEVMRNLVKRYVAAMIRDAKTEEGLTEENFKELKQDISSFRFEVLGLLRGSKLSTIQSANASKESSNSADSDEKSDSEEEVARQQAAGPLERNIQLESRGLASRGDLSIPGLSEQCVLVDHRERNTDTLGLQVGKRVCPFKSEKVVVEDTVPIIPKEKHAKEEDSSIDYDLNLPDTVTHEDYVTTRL

[1] = molecular target: CRAC currents in native RBL-2H3 cells (Rattus norvegicus, UniProt Q5M848); assay: Patch-clamp of CRAC currents in native RBL-2H3 cells; type: cell-based
Chain of CRAC currents in native RBL-2H3 cells (Q5M848 whole entry): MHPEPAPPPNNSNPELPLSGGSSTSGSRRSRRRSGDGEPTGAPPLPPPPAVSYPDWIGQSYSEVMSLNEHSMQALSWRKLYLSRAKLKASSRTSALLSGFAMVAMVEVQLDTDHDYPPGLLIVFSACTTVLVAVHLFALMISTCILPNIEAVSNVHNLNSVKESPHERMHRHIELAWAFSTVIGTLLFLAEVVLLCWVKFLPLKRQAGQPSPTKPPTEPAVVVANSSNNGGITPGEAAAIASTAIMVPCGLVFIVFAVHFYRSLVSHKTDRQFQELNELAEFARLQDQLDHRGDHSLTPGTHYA
How it was run: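 Whole-cell recording of native RBL-2H3 cells at room temperature. Stores depleted passively by 20 mM EGTA in the Cs-methanesulphonate pipette solution (pH 7.2). Bath contained 20 mM CaCl2 (pH 7.4). Ramps from −90 to +90 mV over 1 s, holding +30 mV. Test compound at 3 μM, pre-incubated or applied acutely. Net current (minus basal) read at −85 mV 300 s after break-in; n ≥ 6 cells.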

pIC50 (TRPC6)	pIC50 (TRPC4beta)	Effect on CRAC Ca2+ entry-mediating conductance ([1]; 3 μM pre-incubation)	inhibition at 3 µM ([1]; RBL-2H3, read-out: Inhibition of CRAC currents) [%]	Compound	Effect on NFAT translocation (NFAT)
< 5.00	< 5.00	completely inhibiting CRAC currents	–	O=C(Nc1ccc(-n2nc(C(F)(F)F)cc2C(F)(F)F)cc1)c1ccncc1F [Pyr6, N-(4-(3,5-bis(trifluoromethyl)-1H-pyrazole-1-yl)phenyl)-3-fluoroisonicotinamide]	clearly inhibited NFAT translocation
< 5.00	< 5.00	–	~50	Cc1ccc(S(=O)(=O)Nc2ccc(-n3nc(C(F)(F)F)cc3C(F)(F)F)cc2)cc1 [Pyr10, N-(4-(3,5-bis(trifluoromethyl)-1H-pyrazole-1-yl)phenyl)-4-methylbenzenesulfonamide]	failed to suppress NFAT activation significantly
